Measured values reported in ChEMBL document CHEMBL4196221, “Improved Total Synthesis and Biological Evaluation of Coibamide A Analogues” (J Med Chem, 2018).
Active and inactive are the calls of the source. No cut-off for these calls is given here. Bridge positions count the residues as written; N and C are the ends. Square brackets hold non-standard residues; d marks the D form. Peptide text beside a SMILES is read from it. * marks the point of attachment. NMe2Val = CC(C)[C@@H](C(=O)*)N(C)C; NMeI = CC[C@H](C)[C@H](NC)C(=O)O; NMeT = CN[C@H](C(=O)O)[C@@H](C)O; NMeL = CN[C@@H](CC(C)C)C(=O)O; dHiv = CC(C)[C@@H](O)C(=O)O; NMeA = CN[C@@H](C)C(=O)O; dNMeA = CN[C@H](C)C(=O)O

What was measured:
MDA-MB-231 [1] = assay: Growth inhibition of human MDA-MB-231 cells incubated for 72 hrs by MTT assay; format: functional; conditions: MDA-MB-231, 72 h
Procedure, shortened: (§1)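 Cells seeded in 96-well plates; after 12 h, fresh medium with a concentration gradient of compound or DMSO vehicle added, then 72 h incubation. MTT added (final 0.5 mg/mL) for 4 h, medium removed, formazan dissolved in DMSO, shaken 2 min, 30 min at 37 °C, absorbance read at 490 nm. Inhibition % = [1 − OD(compound)/OD(control)] × 100; GI50 = 50% reduction versus control; three independent experiments.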

PANC-1 = assay: Growth inhibition of human PANC1 cells incubated for 72 hrs by MTT assay; format: functional; conditions: PANC-1, 72 h; procedure, shortened: as §1
A549 = assay: Growth inhibition of human A549 cells incubated for 72 hrs by MTT assay; format: functional; conditions: A549, 72 h; procedure, shortened: as §1
MDA-MB-231 [2] = assay: Antitumor activity against human MDA-MB-231 cells xenografted in Balb/c nude mouse assessed as reduction in tumor size at 0.3 mg/kg, sc dosed every 2 days for total of 11 compound injections measured on day 9 onwards; format: functional, organism-based
Procedure, shortened: (§2)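 Balb/c nude mice given 1 ×10^7 MDA-MB-231 cells subcutaneously in right flank; at tumor size ∼100 mm3 (L × W × 1/2W), peritumoral subcutaneous injection every 2 days, vehicle equal volume 20% DMSO/80% sterile saline. Tumor size and body weight measured before each injection; after 11 injections mice sacrificed and tumors weighed. n = 7 treated, 4 vehicle; one-way ANOVA.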

MDA-MB-231 [3] = assay: Antitumor activity against human MDA-MB-231 cells xenografted in Balb/c nude mouse assessed as reduction in tumor mass at 0.3 mg/kg, sc dosed every 2 days for total of 11 compound injections; format: functional; procedure, shortened: as §2
Mus musculus [4] = assay: Toxicity in Balb/c nude mouse xenografted with human MDA-MB-231 cells assessed as induction of body weight loss at 0.3 mg/kg, sc dosed every 2 days for total of 11 compound injections; format: organism-based; conditions: in vivo, 48 h; procedure, shortened: as §2
Mus musculus [5] = assay: Toxicity in Balb/c nude mouse xenografted with human MDA-MB-231 cells assessed as induction of side effect at 0.3 mg/kg, sc dosed every 2 days for total of 11 compound injections; format: organism-based; conditions: in vivo, 48 h; procedure, shortened: as §2

| SMILES | GI50 (MDA-MB-231 [1]) | GI50 (PANC-1) | GI50 (A549) | Activity (MDA-MB-231 [2]) | fold change (FC) (MDA-MB-231 [3]) | Activity (Mus musculus [4]) | Activity (Mus musculus [5]) |
| --- | --- | --- | --- | --- | --- | --- | --- |
| CC[C@H](C)[C@H]1C(=O)N[C@@H](C)C(=O)N(C)[C@@H](CC(C)C)C(=O)N[C@@H](Cc2ccc(OC)cc2)C(=O)N(C)[C@H](C)C(=O)O[C@H](C)[C@H](N(C)C(=O)[C@H](CC(C)C)N(C)C(=O)[C@@H](COC)N(C)C(=O)[C@@H](OC(=O)[C@H](C(C)C)N(C)C)C(C)C)C(=O)N(C)[C@@H](COC)C(=O)N1C | 2660 nM | 1910 nM | 2000 nM |  |  |  |  |
| CC[C@H](C)[C@H]1C(=O)N[C@@H](C)C(=O)N(C)[C@@H](CC(C)C)C(=O)N[C@@H](Cc2ccc(OC)cc2)C(=O)N(C)[C@H](C)C(=O)O[C@H](C)[C@@H](N(C)C(=O)[C@H](CC(C)C)N(C)C(=O)[C@H](COC)N(C)C(=O)[C@@H](OC(=O)[C@H](C(C)C)N(C)C)C(C)C)C(=O)N(C)[C@@H](COC)C(=O)N1C | 10800 nM |  |  |  |  |  |  |
| CC[C@H](C)[C@H]1C(=O)N[C@@H](C)C(=O)N(C)[C@@H](CC(C)C)C(=O)N[C@@H](Cc2ccc(OC)cc2)C(=O)N(C)[C@@H](C)C(=O)O[C@H](C)[C@H](N(C)C(=O)[C@H](CC(C)C)N(C)C(=O)[C@H](COC)N(C)C(=O)[C@H](OC(=O)[C@H](C(C)C)N(C)C)C(C)C)C(=O)N(C)[C@@H](COC)C(=O)N1C | 7520 nM | 12400 nM | 20100 nM |  |  |  |  |
| CC[C@H](C)[C@H]1C(=O)N[C@@H](C)C(=O)N(C)[C@@H](CC(C)C)C(=O)N[C@@H](Cc2ccc(OC)cc2)C(=O)N(C)[C@H](C)C(=O)O[C@H](C)[C@H](N(C)C(=O)[C@H](CC(C)C)N(C)C(=O)[C@H](C)N(C)C(=O)[C@H](OC(=O)[C@H](C(C)C)N(C)C)C(C)C)C(=O)N(C)[C@@H](C)C(=O)N1C (NMe2Val-[dHiv][NMeA][NMeL][NMeT][NMeA][NMeI]A[NMeL]Y(Me)[dNMeA]; ester 4-C) | 5.1 nM | 7 nM | 7.3 nM | Active | 2 | Non-Toxic | Non-Toxic |
| CC[C@H](C)[C@H]1C(=O)N[C@@H](C)C(=O)N(C)[C@@H](CC(C)C)C(=O)N[C@@H](Cc2ccc(OC)cc2)C(=O)N(C)[C@H](C)C(=O)O[C@H](C)[C@H](N(C)C(=O)[C@H](CC(C)C)N(C)C(=O)[C@H](COC)N(C)C(=O)[C@@H](OC(=O)[C@H](C(C)C)N(C)C)C(C)C)C(=O)N(C)[C@@H](COC)C(=O)N1C | 545 nM |  | 19 nM |  |  |  |  |
| CC[C@H](C)[C@H]1C(=O)N[C@@H](C)C(=O)N(C)[C@@H](CC(C)C)C(=O)N[C@@H](Cc2ccc(OC)cc2)C(=O)N(C)[C@H](C)C(=O)O[C@H](C)[C@H](N(C)C(=O)[C@H](CC(C)C)N(C)C(=O)[C@H](CCCCNC(=O)OC(C)(C)C)N(C)C(=O)[C@H](OC(=O)[C@H](C(C)C)N(C)C)C(C)C)C(=O)N(C)[C@@H](C)C(=O)N1C | 61.6 nM | 124 nM | 81.7 nM |  |  |  |  |
| CC[C@H](C)[C@H]1C(=O)N[C@@H](C)C(=O)N(C)[C@@H](CC(C)C)C(=O)N[C@@H](Cc2ccc(OC)cc2)C(=O)N(C)[C@H](C)C(=O)O[C@H](C)[C@H](N(C)C(=O)[C@H](CC(C)C)N(C)C(=O)[C@H](COC)N(C)C(=O)[C@H](OC(=O)[C@H](C(C)C)N(C)C)C(C)C)C(=O)N(C)[C@@H](COC)C(=O)N1C | 5 nM | 3.1 nM | 5.4 nM |  |  |  |  |
| CC[C@H](C)[C@H]1C(=O)N[C@@H](C)C(=O)N(C)[C@@H](CC(C)C)C(=O)N[C@@H](Cc2ccc(OC)cc2)C(=O)N(C)[C@@H](C)C(=O)O[C@H](C)[C@H](N(C)C(=O)[C@H](CC(C)C)N(C)C(=O)[C@H](COC)N(C)C(=O)[C@@H](OC(=O)[C@H](C(C)C)N(C)C)C(C)C)C(=O)N(C)[C@@H](COC)C(=O)N1C | > 16000 nM |  | 22800 nM |  |  |  |  |

The next lines start with results.

| GI50 (MDA-MB-231 [1]) | GI50 (PANC-1) | GI50 (A549) | SMILES | Activity (MDA-MB-231 [2]) | fold change (FC) (MDA-MB-231 [3]) | Activity (Mus musculus [4]) | Activity (Mus musculus [5]) |
| --- | --- | --- | --- | --- | --- | --- | --- |
| 2060 nM | 2180 nM |  | CC[C@H](C)[C@H]1C(=O)N[C@@H](C)C(=O)N(C)[C@@H](CC(C)C)C(=O)N[C@@H](Cc2ccc(OC)cc2)C(=O)N(C)[C@H](C)C(=O)O[C@H](C)[C@H](N(C)C(=O)[C@H](CC(C)C)N(C)C(=O)[C@H](CO)N(C)C(=O)[C@H](OC(=O)[C@H](C(C)C)N(C)C)C(C)C)C(=O)N(C)[C@@H](CO)C(=O)N1C |  |  |  |  |
| > 16000 nM |  |  | CC[C@H](C)[C@H]1C(=O)N[C@@H](C)C(=O)N(C)[C@@H](CC(C)C)C(=O)N[C@@H](Cc2ccc(OC)cc2)C(=O)N(C)[C@H](C)C(=O)O[C@H](C)[C@H](N(C)C(=O)[C@H](CC(C)C)NC)C(=O)N(C)[C@@H](C)C(=O)N1C |  |  |  |  |
| 183 nM | 277 nM | 222 nM | CC[C@H](C)[C@H]1C(=O)N[C@@H](C)C(=O)N(C)[C@@H](CC(C)C)C(=O)N[C@@H](Cc2ccc(O)cc2)C(=O)N(C)[C@H](C)C(=O)O[C@H](C)[C@H](N(C)C(=O)[C@H](CC(C)C)N(C)C(=O)[C@H](COC)N(C)C(=O)[C@H](OC(=O)[C@H](C(C)C)N(C)C)C(C)C)C(=O)N(C)[C@@H](COC)C(=O)N1C |  |  |  |  |
| 415 nM | 723 nM | 511 nM | CC[C@H](C)[C@H]1C(=O)N[C@@H](C)C(=O)N(C)[C@@H](CC(C)C)C(=O)N[C@@H](Cc2ccc(OC)cc2)C(=O)N(C)[C@H](C)C(=O)O[C@H](C)[C@H](N(C)C(=O)[C@H](CC(C)C)N(C)C(=O)[C@H](C)N(C)C(=O)[C@@H](C(C)C)N(C)C(=O)[C@H](C(C)C)N(C)C)C(=O)N(C)[C@@H](C)C(=O)N1C |  |  |  |  |
| 450 nM | 601 nM | 473 nM | CC[C@H](C)[C@H]1C(=O)N[C@@H](C)C(=O)N(C)[C@@H](CC(C)C)C(=O)N[C@@H](Cc2ccc(OC)cc2)C(=O)N(C)[C@H](C)C(=O)O[C@H](C)[C@H](N(C)C(=O)[C@H](CC(C)C)N(C)C(=O)[C@H](COC)N(C)C(=O)[C@H](NC(=O)[C@H](C(C)C)N(C)C)C(C)C)C(=O)N(C)[C@@H](COC)C(=O)N1C |  |  |  |  |
| 470 nM | 828 nM | 733 nM | CCCCCCCCCC(=O)N(C)[C@@H](CC(C)C)C(=O)N(C)[C@@H]1C(=O)N(C)[C@@H](C)C(=O)N(C)[C@@H]([C@@H](C)CC)C(=O)N[C@@H](C)C(=O)N(C)[C@@H](CC(C)C)C(=O)N[C@@H](Cc2ccc(OC)cc2)C(=O)N(C)[C@H](C)C(=O)O[C@@H]1C |  |  |  |  |
| > 16000 nM |  |  | CC[C@H](C)[C@H]1C(=O)N[C@@H](C)C(=O)N(C)[C@@H](CC(C)C)C(=O)N[C@@H](Cc2ccc(OC)cc2)C(=O)N(C)[C@H](C)C(=O)O[C@H](C)[C@H](N(C)C(=O)[C@H](CC(C)C)N(C)C(=O)[C@H](C)N(C)C(=O)[C@H](OC(=O)[C@H](C(C)C)N(C)C(=O)CCN)C(C)C)C(=O)N(C)[C@@H](C)C(=O)N1C |  |  |  |  |
| 5.3 nM | 32.9 nM | 12.4 nM | CC[C@H](C)[C@H]1C(=O)N[C@@H](C)C(=O)N(C)[C@@H](CC(C)C)C(=O)N[C@@H](Cc2ccc(OC)cc2)C(=O)N(C)[C@H](C)C(=O)O[C@H](C)[C@H](N(C)C(=O)[C@H](CC(C)C)N(C)C(=O)[C@H](COC(C)(C)C)N(C)C(=O)[C@H](OC(=O)[C@H](C(C)C)N(C)C)C(C)C)C(=O)N(C)[C@@H](C)C(=O)N1C |  |  |  |  |
| 20.8 nM | 46.3 nM | 194 nM | CC[C@H](C)[C@H]1C(=O)N[C@@H](C)C(=O)N(C)[C@@H](CC(C)C)C(=O)N[C@@H](Cc2ccc(OC)cc2)C(=O)N(C)[C@H](C)C(=O)O[C@H](C)[C@H](N(C)C(=O)[C@H](CC(C)C)N(C)C(=O)[C@H](CO)N(C)C(=O)[C@H](OC(=O)[C@H](C(C)C)N(C)C)C(C)C)C(=O)N(C)[C@@H](COC(C)(C)C)C(=O)N1C |  |  |  |  |
| 239 nM | 415 nM | 443 nM | CC[C@H](C)[C@H]1C(=O)N[C@@H](C)C(=O)N(C)[C@@H](CC(C)C)C(=O)N[C@@H](Cc2ccc(OC)cc2)C(=O)N(C)[C@H](C)C(=O)O[C@H](C)[C@H](N(C)C(=O)[C@H](CC(C)C)N(C)C(=O)[C@H](C)N(C)C(=O)[C@H](OC(=O)[C@H](C(C)C)N(C)C(=O)CCNC(=O)OC(C)(C)C)C(C)C)C(=O)N(C)[C@@H](C)C(=O)N1C |  |  |  |  |
| 236 nM | 204 nM | 360 nM | CC[C@H](C)[C@H]1C(=O)N[C@@H](C)C(=O)N(C)[C@@H](CC(C)C)C(=O)N[C@@H](Cc2ccc(OC)cc2)C(=O)N(C)[C@H](C)C(=O)O[C@H](C)[C@H](N(C)C(=O)[C@H](CC(C)C)N(C)C(=O)[C@H](C)N(C)C(=O)[C@H](OC(=O)[C@@H](NC)C(C)C)C(C)C)C(=O)N(C)[C@@H](C)C(=O)N1C |  |  |  |  |
